We go through 19 compounds from ChEMBL document CHEMBL3286143, “Minimizing the Contribution of Enterohepatic Recirculation to Clearance in Rat for the NCINI Class of Inhibitors of HIV” (ACS Med Chem Lett, 2014).

The target of data set [1] is T1, Human immunodeficiency virus type 1 integrase (Human immunodeficiency virus 1, UniProt Q7ZJM1). The data set can be described thus: Apparent binding affinity to Trx-His-tagged HIV integrase. The note with it: read-out: Kd(app). Summed up:
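Apparent dissociation constant from the same displacement assay, run instead with a thioredoxin-tagged His6 integrase construct.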

Data set [2] relates to Human immunodeficiency virus 1. The data set can be described thus: Antiviral activity against HIV1 NL4.3 harboring integrase T124/T125 mutant. In kind it is functional, organism-based. The note with it: Human immunodeficiency virus 1, NL4.3. Summed up:
(§1)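 Cell-based antiviral assay giving EC50 (nM) against wild-type NL4.3 (IN T124/T125) or recombinant NL4.3 engineered to carry the naturally polymorphic integrase residues at positions 124 and 125.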

Data set [3] deals with Human immunodeficiency virus 1. Put plainly: Antiviral activity against HIV1 NL4.3 harboring integrase N124/T125 mutant. In kind it is functional, organism-based. The conditions noted are these: Human immunodeficiency virus 1, NL4.3. Summed up:
as §1

A short description of data set [4]: Half life in human liver microsomes. Format: ADME. On the technique in general: Liver microsomes are vesicles of endoplasmic reticulum, rich in cytochrome P450 enzymes.
Data set [5] in a line: Half life in rat liver microsomes. In kind it is ADME.
Data set [6] addresses T1, Human immunodeficiency virus type 1 integrase. The data set can be described thus: Apparent binding affinity to His-tagged HIV integrase. The conditions noted are these: read-out: Kd(app).
Data set [7] deals with Human immunodeficiency virus 1. Put plainly: Antiviral activity against HIV1 NL4.3 harboring integrase T124/A125 mutant. The note with it: Human immunodeficiency virus 1, NL4.3. Format: functional, organism-based. The method, boiled down: as §1
For data set [8], the target named is Human immunodeficiency virus type 1 integrase (Human immunodeficiency virus 1) (UniProt Q7ZJM1). Put plainly: Ratio of app-Kd for Trx-His-tagged HIV integrase to His-tagged HIV integrase.
Chain of Human immunodeficiency virus type 1 integrase (Human immunodeficiency virus 1) (Q7ZJM1 as listed by the source): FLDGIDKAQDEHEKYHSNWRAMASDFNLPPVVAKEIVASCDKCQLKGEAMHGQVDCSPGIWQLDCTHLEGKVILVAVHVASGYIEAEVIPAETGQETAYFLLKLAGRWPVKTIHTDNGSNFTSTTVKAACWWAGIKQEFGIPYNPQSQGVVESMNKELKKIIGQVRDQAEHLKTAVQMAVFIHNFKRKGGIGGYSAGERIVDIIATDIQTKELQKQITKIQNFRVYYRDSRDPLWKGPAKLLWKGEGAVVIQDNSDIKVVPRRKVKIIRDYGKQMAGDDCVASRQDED
The species entered for data set [9] is Rattus norvegicus. The data set can be described thus: Clearance in rat. The conditions noted are these: in vivo. In kind it is ADME, organism-based.
A short description of data set [10]: Half life in bile duct cannulated rat. In kind it is ADME, organism-based. The note with it: in vivo.
The test system of data set [11] is Human immunodeficiency virus 1. Put plainly: Antiviral activity against HIV-1 NL4.3-HxB2 virus harboring integrase T124/T125 mutant relative to control in presence of 50% human serum. Format: functional.
The test system of data set [12] is Human immunodeficiency virus 1. The data set can be described thus: Antiviral activity against HIV1 NL4.3 harboring integrase T124/T125 mutant relative to control in presence of 50% human serum. In kind it is functional. Summed up:
(§2)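 Serum shift for the same NL4.3 IN-variant viruses, from EC50 values measured with and without 50% human serum.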

In data set [13] the test system is Human immunodeficiency virus 1. Put plainly: Antiviral activity against HIV1 NL4.3 harboring integrase A124/T125 mutant relative to control in presence of 50% human serum. Format: functional. The method, boiled down:
as §2

In data set [14] the test system is Human immunodeficiency virus 1. Put plainly: Antiviral activity against HIV1 NL4.3 harboring integrase A124/A125 mutant relative to control in presence of 50% human serum. In kind it is functional. Summed up: as §2
The subject of data set [15] is Human immunodeficiency virus 1. Put plainly: Antiviral activity against HIV1 NL4.3 harboring integrase N124/T125 mutant relative to control in presence of 50% human serum. Format: functional. The method, boiled down: as §2
Data set [16] concerns Human immunodeficiency virus 1. Put plainly: Antiviral activity against HIV1 NL4.3 harboring integrase N124/A125 mutant relative to control in presence of 50% human serum. Format: functional. The method, boiled down: as §2
For data set [17], the system named is Human immunodeficiency virus 1. Put plainly: Antiviral activity against HIV-1 NL4.3-HxB2 virus harboring integrase T124/T125 mutant. The note with it: Human immunodeficiency virus 1, NL4.3-HxB2; pooled result: one value given for 4 cell lines, strains, targets or settings. In kind it is functional, organism-based.
Data set [18] deals with Cytochrome P450 2D6 (Homo sapiens, UniProt P10635). Put plainly: Inhibition of CYP2D6 (unknown origin). In kind it is ADME.
Chain of Cytochrome P450 2D6 (P10635 whole entry): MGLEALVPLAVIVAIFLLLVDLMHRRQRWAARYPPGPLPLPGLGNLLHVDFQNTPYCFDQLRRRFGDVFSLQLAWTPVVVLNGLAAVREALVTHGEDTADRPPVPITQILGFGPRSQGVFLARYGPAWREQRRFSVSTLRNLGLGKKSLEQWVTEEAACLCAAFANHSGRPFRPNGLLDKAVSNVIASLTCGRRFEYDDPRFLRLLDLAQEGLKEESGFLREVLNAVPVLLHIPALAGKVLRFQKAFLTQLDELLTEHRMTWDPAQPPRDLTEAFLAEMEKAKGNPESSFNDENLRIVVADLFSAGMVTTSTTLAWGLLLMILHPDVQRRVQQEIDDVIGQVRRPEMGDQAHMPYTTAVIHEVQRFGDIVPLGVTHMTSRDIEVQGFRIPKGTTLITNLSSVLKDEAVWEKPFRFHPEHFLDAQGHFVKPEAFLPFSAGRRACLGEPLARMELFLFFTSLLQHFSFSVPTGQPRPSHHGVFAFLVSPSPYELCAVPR
The nature of data set [19]: Solubility of the compound at pH 6.8. In kind it is physicochemical. The conditions noted are these: buffer.
Data set [20] can be described thus: Drug excretion in bile duct cannulated rat bile after 3 hrs. The conditions noted are these: read-out: Drug excretion. Format: ADME. The method, boiled down:
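Rats with cannulated bile ducts were dosed, and the fraction of compound excreted into bile was measured at the 3 h time point.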

Data set [21] is described as follows: Half life in rat. Format: ADME, organism-based. The note with it: in vivo.
The target of data set [22] is Cytochrome P450 3A4 (Homo sapiens, UniProt P08684). Put plainly: Inhibition of CYP3A4 (unknown origin). In kind it is ADME.
Chain of Cytochrome P450 3A4 (P08684 whole entry): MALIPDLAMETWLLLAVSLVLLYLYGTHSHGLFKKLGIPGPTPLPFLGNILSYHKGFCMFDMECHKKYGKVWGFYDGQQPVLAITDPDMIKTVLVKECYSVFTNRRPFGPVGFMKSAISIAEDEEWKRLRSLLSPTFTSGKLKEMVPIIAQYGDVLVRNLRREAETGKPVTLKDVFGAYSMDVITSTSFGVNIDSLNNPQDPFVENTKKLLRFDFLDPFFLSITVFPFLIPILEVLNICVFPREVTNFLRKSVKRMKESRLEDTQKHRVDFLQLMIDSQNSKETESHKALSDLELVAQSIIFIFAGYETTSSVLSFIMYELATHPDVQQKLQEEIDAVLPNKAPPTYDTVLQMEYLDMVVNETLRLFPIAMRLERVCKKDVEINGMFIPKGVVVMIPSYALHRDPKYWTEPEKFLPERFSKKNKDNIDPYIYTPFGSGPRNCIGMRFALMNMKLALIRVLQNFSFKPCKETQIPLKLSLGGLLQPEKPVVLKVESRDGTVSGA
The nature of data set [23]: Apparent permeability in human Caco2 cells. Format: ADME, cell-based. The note with it: Caco-2. Background: Caco-2 cells form a polarised layer with tight junctions and transporters.
Data set [24] can be described thus: Lipophilicity, log D of the compound at pH 7.4. Format: physicochemical. The note with it: buffer.

Converted amounts (≈) assume the structure as drawn. Bounds are passed on as bounds.

T1 sequence (Q7ZJM1 whole entry): as the sequence (Q7ZJM1 as listed by the source) above

Turning to `Cc1ccc(-c2nc(C)c([C@H](OC(C)(C)C)C(=O)O)c(-c3ccc4c(c3Cl)NCCO4)c2C)cc1C` (single isomer, unassigned; atropisomer), the Kd in data set [1] was determined as 28 nM. Also, the concentration giving a half-maximal response (EC50) in [2] is 3.3 nM; in [3], 830 nM. Besides, the figures for the half-life in data set [4] and in [5] were 1.7 h and 0.933 h, respectively.

For the compound `Cc1nc2c(c(-c3ccc4c(c3)CCCO4)c1[C@H](OC(C)(C)C)C(=O)O)CCCc1ccccc1-2`, in [6], the Kd was 1100 nM. In data set [2], this compound showed an EC50 of 560 nM.

Turning to `Cc1nc(-c2cccc(-c3cnn(C)c3)c2)c(C)c(-c2ccc3c(c2)CCCO3)c1[C@H](OC(C)(C)C)C(=O)O`, in [1], the Kd turned out to be 59 nM. The EC50 turned out to be 24 nM in [2] and 920 nM in data set [3].

Regarding `Cc1noc(C)c1-c1ccc(-c2nc(C)c([C@H](OC(C)(C)C)C(=O)O)c(-c3ccc4c(c3)CCCO4)c2C)c(F)c1`, the Kd in data set [1] stood at 35 nM. Also, the half-maximal effective concentration (EC50) is 7.3 nM in data set [2] and 830 nM in [3]. In addition, the half-life in data set [4] amounted to 1 h.

Consider `Cc1nc(-c2cccc(-c3ccnn3C)c2)c(C)c(-c2ccc3c(c2)CCCO3)c1[C@H](OC(C)(C)C)C(=O)O`, for which, in data set [1], the Kd worked out at 52 nM. The concentration giving a half-maximal response (EC50) is 10 nM in [2] and 1000 nM in data set [3].

As for `Cc1nc2ccccc2c(-c2ccc3c(c2)CCCO3)c1[C@H](OC(C)(C)C)C(=O)O`, in [6], the Kd was 24 nM. Besides, the concentration giving a half-maximal response (EC50) in [2] amounted to 51 nM; in data set [7], 30 nM; in [3], 77 nM.

Regarding `Cc1nc(-c2ccccc2)c(C)c(-c2ccc3c(c2)CCCO3)c1[C@H](OC(C)(C)C)C(=O)O`, the figures for the Kd in data set [6] and in [1] were 1000 nM and 40 nM, respectively. Moreover, in [8], the Ratio was determined as 25. Also, the EC50 came to 68 nM in data set [2], 78 nM in [7] and 800 nM in [3]. Moreover, the half-life in [4] is 0.533 h.

On to `Cc1ccc(-c2nc(C)c([C@H](OC(C)(C)C)C(=O)O)c(-c3ccc4c(c3)CCCO4)c2C)cc1C`, for which the Kd in data set [1] was 27 nM. Also, the EC50 worked out at 11 nM in [2] and 1400 nM in data set [3]. Moreover, the half-life in data set [4] turned out to be 0.567 h; in data set [5], 1.83 h.

Turning to `Cc1ccc(-c2nc(C)c([C@H](OC(C)(C)C)C(=O)O)c(-c3ccc4c(c3)CCCO4)c2C)cc1`, the Kd in [1] came to 31 nM. Also, the EC50 in [2] came out at 18 nM; in data set [3] it was 1400 nM. The same compound yielded a half-life in data set [4] of 0.717 h.

In the case of `Cc1cccc(-c2nc(C)c([C@H](OC(C)(C)C)C(=O)O)c(-c3ccc4c(c3)CCCO4)c2C)c1`, the EC50 stood at 23 nM in data set [2] and 1100 nM in data set [3].

As for `Cc1ccc(-c2nc(C)c([C@H](OC(C)(C)C)C(=O)O)c(-c3ccc4c(c3C)CCCO4)c2C)cc1C` (single isomer, unassigned; atropisomer), the Kd in data set [1] is 26 nM. The results for the EC50 in [2] and in data set [3] were 2.7 nM and 620 nM, respectively. Further, the half-life is 1.13 h in data set [4] and 1.5 h in data set [5].

Take `Cc1nc2c(ccc3ccccc32)c(-c2ccc3c(c2)CCCO3)c1[C@H](OC(C)(C)C)C(=O)O`: the Kd in data set [6] is 180 nM. Also, the EC50 was found to be 62 nM in [2] and 63 nM in [7].

With `Cc1cc(-c2nc(C)c([C@H](OC(C)(C)C)C(=O)O)c(-c3ccc4c(c3)CCCO4)c2C)ccc1Cl`, the Kd in data set [1] is 17 nM. The half-maximal effective concentration (EC50) turned out to be 5.8 nM in [2] and 960 nM in data set [3]. For the same compound, the half-life in data set [4] stood at 0.717 h.

Consider `Cc1nc(-c2ccc(-c3ccncc3)cc2)c(C)c(-c2ccc3c(c2)CCCO3)c1[C@H](OC(C)(C)C)C(=O)O`, for which the Kd in [1] was 24 nM. The EC50 was determined as 23 nM in data set [2] and 150 nM in [3].

On to `Cc1ccc(-c2nc(C)c([C@H](OC(C)(C)C)C(=O)O)c(-c3ccc(Cl)cc3)c2C)cc1C`, for which the Kd in data set [1] stood at 40 nM. Further, the EC50 in data set [2] was found to be 14 nM; in [3], 2700 nM. In addition, the results for the half-life in [4] and in data set [5] were 1.28 h and 0.85 h, respectively.

For the compound `Cc1nc2ccccc2c(-c2ccc3c4c(ccnc24)CCO3)c1[C@H](OC(C)(C)C)C(=O)O` [BI-224436], the CL in [9] was 0.7%. Further, the half-life in data set [10] was 1.6 h; in data set [5] it was above 5 h. Besides, the “fold change (FC)” value in data set [11], in data set [12], in data set [13], in [14], in data set [15] and in [16] was 2.1 each time. This compound also came in with an EC50 in data set [17] of 11 nM. In addition, the IC50 in data set [18] was above 30000 nM. The solubility in data set [19] is above 850 µg/mL. Also, the dose excreted at 3 h in data set [20] was 60%.

In the case of `Cc1nc2c(c(-c3ccc4c(c3)CCCO4)c1[C@H](OC(C)(C)C)C(=O)O)Cc1ccccc1-2`, in [6], the Kd is 160 nM. The EC50 came to 72 nM in data set [2], 110 nM in data set [7] and 34 nM in [3].

With `Cc1noc(C)c1-c1ccc(-c2nc(C)c([C@H](OC(C)(C)C)C(=O)O)c(-c3ccc4c(c3)CCCO4)c2C)cc1`, the concentration giving a half-maximal response (EC50) in [2] is 5.5 nM; in data set [3] it was 390 nM.

Compound `Cc1noc(C)c1-c1ccc(-c2nc(C)c([C@H](OC(C)(C)C)C(=O)O)c(-c3ccc(Cl)cc3)c2C)cc1` came in with a CL in data set [9] of 0.6%. The half-life in [21] was 8.9 h; in [10], 5.4 h; in data set [4] it was 3.83 h; in [5], 2.67 h. The “fold change (FC)” value in data set [11], in data set [12], in [13], in data set [14], in [15] and in data set [16] was 9.9 in each case. In data set [1], the Kd is 50 nM. Further, the EC50 in data set [2] amounted to 7.7 nM; in [3] it was 810 nM; in data set [17], 6.5 nM. Besides, the half-maximal inhibitory concentration (IC50) in data set [22] was 17000 nM; in data set [18], above 30000 nM. In data set [23], the apparent permeability (Papp) is 17 ×10⁻⁶ cm/s. Moreover, the logD in [24] stood at 3.1. Also, in data set [19], the concentration in solution (solubility) was 250 µg/mL (≈ 482 µM). Further, the dose excreted at 3 h in data set [20] stood at 22%.

Broadly, the EC50 is the midpoint of the concentration-response curve. Low readings indicate greater potency, high ones weaker potency. By half-life is commonly meant the time in which the quantity being followed falls by half. As a reminder, the IC50 is the concentration at which inhibition is half-maximal. Read a low IC50 as inhibition by little substance. Usually solubility stands for the dissolved amount per volume that the medium holds. For orientation: Papp means a coefficient for how fast a substance crosses the barrier. By logD is commonly meant lipophilicity at a set pH, counting ionised and neutral species. A low value points to lower lipophilicity.
